In data set [1] the test system is Cryptococcus neoformans. Briefly: Antifungal activity against Cryptococcus neoformans ATCC 350 after 70 to 74 hrs by alamar blue dye based CLSI method. The class given is functional.
For data set [2], the system named is Cryptococcus neoformans. Briefly: Antifungal activity against Cryptococcus neoformans ATCC 90113 after 70 to 74 hrs by alamar blue dye based CLSI method. The format is functional.
The subject of data set [3] is Cryptococcus neoformans. Briefly: Fungicidal activity against Cryptococcus neoformans ATCC 350 at 0.89 ug/ml after 4 hrs by time kill assay. The class given is functional.
A further data set concerns SK-OV-3. Briefly: Cytotoxicity against human SKOV3 cells assessed as reduction in cell viability after 48 hrs by neutral red uptake assay. The format is cell-based. The following applies: sk-ov-3, 48 h. The procedure, abridged: (§1)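 Cells seeded at 25 000 per well and grown 24 h to confluence, then exposed to peptides up to 10 μg/mL for 48 h; viability by modified neutral red uptake; doxorubicin positive control, DMSO negative control.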

The subject of the next data set is SK-MEL. Briefly: Cytotoxicity against human SK-MEL cells assessed as reduction in cell viability after 48 hrs by neutral red uptake assay. The format is cell-based. Put shortly:
as §1

The next data set has as its system BT-549. The data set is described as follows: Cytotoxicity against human BT549 cells assessed as reduction in cell viability after 48 hrs by neutral red uptake assay. The format is cell-based. As to conditions: bt-549, 48 h. The procedure, abridged: as §1
The next data set deals with LLC-PK1. Briefly: Cytotoxicity against pig LLC-PK1 cells assessed as reduction in cell viability after 48 hrs by neutral red uptake assay. The class given is cell-based, Sus scrofa. As to conditions: llc-pk1, 48 h. The procedure, abridged: as §1
Another data set deals with Vero. Briefly: Cytotoxicity against African green monkey Vero cells assessed as reduction in cell viability after 48 hrs by neutral red uptake assay. The class given is cell-based. The following applies: chlorocebus sabaeus. Put shortly:
as §1

A short description of data set [4]: Selectivity index, ratio of cytotoxicity against human SKOV3 cells to IC50 for Cryptococcus neoformans ATCC 90113. The class given is toxicity, cell-based. As to conditions: read-out: Selectivity Index.
Data set [5] is described as follows: Selectivity index, ratio of cytotoxicity against human SK-MEL cells to IC50 for Cryptococcus neoformans ATCC 90113. The class given is toxicity, cell-based. As to conditions: read-out: Selectivity Index.
Data set [6] can be described thus: Selectivity index, ratio of cytotoxicity against human BT549 cells to IC50 for Cryptococcus neoformans ATCC 90113. The class given is toxicity, cell-based. The following applies: read-out: Selectivity Index.
Data set [7] can be described thus: Selectivity index, ratio of cytotoxicity against pig LLC-PK1 cells to IC50 for Cryptococcus neoformans ATCC 90113. The format is toxicity, cell-based. As to conditions: read-out: Selectivity Index.
Data set [8] in a line: Selectivity index, ratio of cytotoxicity against African green monkey VERO cells to IC50 for Cryptococcus neoformans ATCC 90113. The format is toxicity, cell-based. The following applies: read-out: Selectivity Index.
In data set [9] the test system is Staphylococcus aureus. Briefly: Antibacterial activity against Staphylococcus aureus ATCC 29213 after […] hrs by alamar blue dye based CLSI method. The class given is functional.
For data set [10], the system named is Staphylococcus aureus. The data set is described as follows: Antibacterial activity against methicillin-resistant Staphylococcus aureus ATCC 33591 after 16 to 20 hrs by alamar blue dye based CLSI method. The format is functional. (Alamar Blue is a resazurin reagent that responds to reducing activity.)
The nature of data set [11]: Selectivity index, ratio of cytotoxicity against human SKOV3 cells to IC50 for Staphylococcus aureus ATCC 29213. The format is toxicity, cell-based. As to conditions: read-out: Selectivity Index. Put shortly:
(§2)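 Selectivity index is the ratio CTX/IC50. For CTX, cells were seeded at 25 000 per well and grown 24 h, then exposed to peptide up to 10 μg/mL for 48 h, with viability by neutral red uptake. […] The inoculum was 5 × 10^5 CFU/mL, with OD530 read before and after incubation.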

Data set [12] in a line: Selectivity index, ratio of cytotoxicity against human SK-MEL cells to IC50 for Staphylococcus aureus ATCC 29213. As to conditions: read-out: Selectivity Index. The format is toxicity, cell-based. Put shortly: as §2
Data set [13] is described as follows: Selectivity index, ratio of cytotoxicity against human BT549 cells to IC50 for Staphylococcus aureus ATCC 29213. The class given is toxicity, cell-based. The following applies: read-out: Selectivity Index. The procedure, abridged: as §2
A short description of data set [14]: Selectivity index, ratio of cytotoxicity against pig LLC-PK1 cells to IC50 for Staphylococcus aureus ATCC 29213. The format is toxicity, cell-based. As to conditions: read-out: Selectivity Index. The procedure, abridged:
as §2

Data set [15] in a line: Selectivity index, ratio of cytotoxicity against African green monkey VERO cells to IC50 for Staphylococcus aureus ATCC 29213. The format is toxicity, cell-based. As to conditions: read-out: Selectivity Index. Put shortly: as §2
Data set [16] can be described thus: Selectivity index, ratio of cytotoxicity against human SKOV3 cells to IC50 for methicillin-resistant Staphylococcus aureus ATCC 33591. The class given is toxicity, cell-based. The following applies: read-out: Selectivity Index. Put shortly:
(§3)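 Selectivity index is the ratio CTX/IC50. For CTX, cells were seeded at 25 000 per well and grown 24 h, then given peptide up to 10 μg/mL for 48 h, with neutral red uptake read-out. […] OD530 was read before and after 16−20 h at 35 °C.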

Data set [17] is described as follows: Selectivity index, ratio of cytotoxicity against human SK-MEL cells to IC50 for methicillin-resistant Staphylococcus aureus ATCC 33591. The class given is toxicity, cell-based. The following applies: read-out: Selectivity Index. The procedure, abridged: as §3
A short description of data set [18]: Selectivity index, ratio of cytotoxicity against human BT549 cells to IC50 for methicillin-resistant Staphylococcus aureus ATCC 33591. The format is toxicity, cell-based. The following applies: read-out: Selectivity Index. Put shortly:
as §3

A short description of data set [19]: Selectivity index, ratio of cytotoxicity against pig LLC-PK1 cells to IC50 for methicillin-resistant Staphylococcus aureus ATCC 33591. The class given is toxicity, cell-based. The following applies: read-out: Selectivity Index. The procedure, abridged:
as §3

Data set [20] is described as follows: Selectivity index, ratio of cytotoxicity against African green monkey VERO cells to IC50 for methicillin-resistant Staphylococcus aureus ATCC 33591. The class given is toxicity, cell-based. The following applies: read-out: Selectivity Index. The procedure, abridged:
as §3

Another data set has as its system Escherichia coli. The data set is described as follows: Antibacterial activity against Escherichia coli ATCC 35218 after 16 to 20 hrs by alamar blue dye based CLSI method. The class given is functional.
A further data set has as its system Candida. The data set is described as follows: Antifungal activity against Candida. The class given is functional.
In a further data set the test system is Aspergillus. Briefly: Antifungal activity against Aspergillus. The class given is functional.

Converted amounts (≈) assume the structure as drawn. The source made the active and inactive calls.

As to `OC(Cn1cncn1)(Cn1cncn1)c1ccc(F)cc1F` [FLUCONAZOLE], inhibition of growth in the data set on Cryptococcus neoformans [1] (MIC) required 9.57 µg/mL (≈ 31.2 µM).
Turning to `C[C@@H]1[C@H](O)[C@@H](C)/C=C/C=C/C=C/C=C/C=C/C=C/C=C/[C@H](O[C@@H]2O[C@H](C)[C@@H](O)[C@H](N)[C@@H]2O)C[C@@H]2O[C@](O)(C[C@@H](O)C[C@@H](O)[C@H](O)CC[C@@H](O)C[C@@H](O)CC(=O)O[C@H]1C)C[C@H](O)[C@H]2C(=O)O` [AMPHOTERICIN B], in the data set on Cryptococcus neoformans [2], the MFC (commonly the smallest concentration meeting the test's criterion for killing the fungus) came out at 1.25 µg/mL (≈ 1.35 µM). The MIC (usually the least concentration at which growth counts as inhibited) in the data set with Cryptococcus neoformans [2] stood at 1.25 µg/mL (≈ 1.35 µM); in the data set with Cryptococcus neoformans [1], 0.89 µg/mL (≈ 0.963 µM). Further, the outcome with Cryptococcus neoformans [3] was Active.
Consider `CC(C)(C)c1ccc(-c2nc(C[C@H](NC(=O)[C@H](Cc3c[nH]c4ccccc34)NC(=O)[C@@H](N)Cc3c[nH]c(-c4ccc(C(C)(C)C)cc4)n3)C(=O)NCc3ccccc3)c[nH]2)cc1`, for which the figures for the IC50 with Cryptococcus neoformans [2], with Staphylococcus aureus [9] and in the data set on Staphylococcus aureus [10] were 2.6 µg/mL (≈ 3.12 µM), 3.72 µg/mL (≈ 4.47 µM) and 6.7 µg/mL (≈ 8.05 µM), respectively. In the data set with Cryptococcus neoformans [2], this molecule had an MFC of 5 µg/mL (≈ 6.01 µM). Further, the MIC was 5 µg/mL (≈ 6.01 µM) against Cryptococcus neoformans [2], 10 µg/mL (≈ 12 µM) with Staphylococcus aureus [9] and > 20 µg/mL with Staphylococcus aureus [10]. Also, the Activity in the data set with SK-OV-3, in the data set on SK-MEL, with BT-549, in the data set on LLC-PK1 and with Vero was > 10 µg/mL throughout. Also, the selectivity ratio in [4] was > 3.8; in [5], > 3.8; in data set [6], > 3.8; in data set [7] it was > 3.8; in [8], > 3.8; in data set [11] it was > 2.68. Besides, the selectivity ratio was > 2.68 in data set [12]; > 2.68 in data set [13]; > 2.68 in [14]; > 2.68 in data set [15]; > 1.49 in [16]; > 1.49 in [17]. Further, the selectivity ratio in data set [18], in [19] and in data set [20] was > 1.49 in each case. The MBC (in general, the smallest concentration meeting the test's criterion for killing) is 20 µg/mL (≈ 24 µM) against Staphylococcus aureus [9] and > 20 µg/mL in the data set on Staphylococcus aureus [10]. The result with Escherichia coli, with Candida and in the data set on Aspergillus was inactive.

(Values after ChEMBL document CHEMBL4011658 (J Med Chem, 2017).)
